According to ChEMBL document CHEMBL2150868, “Bi-, tri-, and polycyclic acylphloroglucinols from Hypericum empetrifolium” (J Nat Prod, 2012):

Legend:
[1] = Antiangiogenic activity in bovine endothelial cells assessed as inhibition of cell proliferation; format: functional, cell-based; conditions: Bos taurus
[2] = Antiangiogenic activity in SV-40T transfected human HMEC1 cells assessed as inhibition of cell proliferation after 72 hrs by crystal violet staining; format: functional, cell-based; conditions: HMEC-1, 72 h
Summary of the method: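 SV-40T-transfected human microvascular endothelial HMEC-1 cells kept at 37 °C, 5% CO2, humidified. Seeded 1.5 × 10^3 cells/well in endothelial growth medium with 10% FCS, allowed 24 h adhesion (crystal-violet baseline plate). Exposed to 0.1−30 or 0.2−60 μM compound (DMSO; 0.1% DMSO control) for 72 h. Crystal violet stain, A540. IC50 ± SD from three independent experiments, hexaplicates.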

For `CC(C)=CCC[C@]1(C)[C@@H](CC=C(C)C)C[C@]2(CC=C(C)C)C(=O)C(CC=C(C)C)=C(O)[C@@]1(C(=O)C(C)C)C2=O`, the IC50 [1] was 2.1 µM.
Work on `CC(C)C(=O)c1c(O)cc(O)c2c1O[C@]1(C)CCCC(C)(C)[C@H]1C2` (relative stereo) [EMPETRIFERDINAN A] yielded an IC50 [2] of 24.4 µM.
In the case of `CCC(C)C(=O)c1c(O)cc(O)c2c1OC(C)(CCC=C(C)C)CC2` (centres undefined), the IC50 [2] is reported as 13.3 µM.
Molecule `CCC(C)C(=O)c1c(O)cc2c(c1O)CCC(C)(CCC=C(C)C)O2` (centres undefined) has an IC50 [2] of 21.1 µM.
Molecule `CC(C)=CCC[C@@]1(C)Oc2c(c(O)cc(O)c2C(=O)C(C)C)C[C@@H]1O` (relative stereo) [EMPETRIKARINOL A] has an IC50 [2] of 23.4 µM.
In the case of `CCC(C)C(=O)c1c(O)cc(O)c2c1O[C@](C)(CCC=C(C)C)[C@@H](O)C2` (relative stereo) [EMPETRIKARINOL B], the IC50 [2] is reported as 18.4 µM.
`CC(C)=CCCC1(C)CCc2c(cc(O)c(C(=O)C(C)C)c2O)O1` (centres undefined) gave an IC50 [2] of 29.6 µM.
For `CC(C)=CCCC1(C)C=Cc2c(O)cc(O)c(C(=O)C(C)C)c2O1` (centres undefined) [EMPETRIKARINEN A], the IC50 [2] was 24.4 µM.
`CC(C)=CCCC1(C)CCc2c(O)cc(O)c(C(=O)C(C)C)c2O1` (centres undefined) showed an IC50 [2] of 16.5 µM.
`CCC(C)C(=O)c1c(O)cc(O)c2c1OC(C)(CCC=C(C)C)C=C2` (centres undefined) [EMPETRIKARINEN B] showed an IC50 [2] of 15 µM.
`CCC(C)C(=O)c1c(O)cc2c3c1OC(C)(C)C1CCC(C)(CC31)O2` (centres undefined) [EMPETRIFRANZINAN C] showed an IC50 [2] of 9.2 µM.
For `CCC(C)C(=O)c1c(O)cc(O)c2c1O[C@]1(C)CCCC(C)(C)[C@H]1C2` (relative stereo) [EMPETRIFERDINAN B], the IC50 [2] was 16.6 µM.
`COc1cc(O)c(CC=C(C)C)c(O)c1C(=O)/C=C/c1ccc(O)cc1` [XANTHOHUMOL] gave an IC50 [2] of 11.4 µM.
With `CCC(C)C(=O)c1c(O)cc(O)c2c1O[C@]1(C)CC[C@@H](O)C(C)(C)[C@H]1C2` (relative stereo) [EMPETRIFERDINOL] the IC50 [2] was 29.2 µM.
